Values after ≈ are worked out from the molar mass of the structure shown.
What was measured:
Plasmodium falciparum [1] = experiment: Antimalarial activity against chloroquine-resistant Plasmodium falciparum K1 infected in human erythrocytes assessed as reduction in parasitemia after 72 hrs by spectrophotometry; assay type: functional, organism-based; settings: K1, 72 h
[2] = Dissociation constant, pKa of the compound; assay type: physicochemical
Plasmodium falciparum [3] = experiment: Antimalarial activity against chloroquine-sensitive Plasmodium falciparum 3D7 infected in human erythrocytes assessed as reduction in parasitemia after 72 hrs by spectrophotometry; assay type: functional, organism-based; settings: 3D7, 72 h
[4] = Permeability of the compound at pH 7.4 after 30 mins by PAMPA; assay type: ADME; settings: read-out: permeability
How it was run: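 PAMPA at pH 7.4. A 10 mM DMSO stock is diluted into system solution buffer; its UV spectrum serves as reference. Membrane painted with GIT lipid, acceptor chamber holds acceptor solution buffer. Sandwich stirred for 30 min, aqueous boundary layer set to 40. Donor and acceptor UV spectra read at 250–500 nm. Permeability coefficient from the AUCs of reference, donor and acceptor. Single experiment in triplicate.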

[5] = Ratio of EC50 for human HepG2 cells to EC50 for Plasmodium falciparum K1 infected in human erythrocytes
[6] = Ratio of EC50 for human HepG2 cells to EC50 for Plasmodium falciparum 3D7 infected in human erythrocytes
Plasmodium falciparum [7] = experiment: Ratio of EC50 for chloroquine-resistant Plasmodium falciparum K1 infected in human erythrocytes to EC50 for chloroquine-sensitive Plasmodium falciparum 3D7 infected in human erythrocytes; assay type: functional
HepG2 = experiment: Cytotoxicity against human HepG2 cells assessed as intracellular ATP level after 72 hrs by Celltiter-Glo luminescent assay; assay type: cell-based; settings: HepG2, 72 h
[8] = Solubility of the compound at pH 7.4 after 18 hrs by UV spectroscopic analysis; assay type: physicochemical; settings: buffer
How it was run: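 Kinetic solubility. A 10 mM stock is diluted 1:100 into PBS pH 7.4 and incubated 18 h at room temperature, then filtered; the filtrate is mixed 1:1 with 1-propanol. UV spectrum (250–500 nm) compared by AUC with a 1-propanol/PBS reference. Single experiment in triplicate.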

| SMILES | EC50 (Plasmodium falciparum [1]) | pKa [2] | EC50 (Plasmodium falciparum [3]) | Papp at 0.5 h [4] | Ratio EC50 [5] | Ratio EC50 [6] | Ratio EC50 (Plasmodium falciparum [7]) | EC50 (HepG2) | solubility at 18 h [8] |
| --- | --- | --- | --- | --- | --- | --- | --- | --- | --- |
| COc1ccc(Oc2ccc3c(NCCCNCc4ccco4)ccnc3c2)cc1 | 20 nM | 9.28 | 4 nM | 317 ×10⁻⁶ cm/s | 265 | 1479 | 5.6 | 5300 nM | 14.5 µM (≈ 5.85 µg/mL) |
| COc1ccc(F)cc1CNCCCNc1ccnc2cc(Oc3cccc(N(C)C)c3)ccc12 | 31 nM | 9.28 | 7 nM | 317 ×10⁻⁶ cm/s | 110 | 514 | 4.7 | 3300 nM | 14.5 µM (≈ 6.88 µg/mL) |
| c1ccc(Oc2ccc3c(NCCCNCc4ccc5c(c4)OCO5)ccnc3c2)cc1 | 78 nM | 9.28 | 18 nM | 317 ×10⁻⁶ cm/s | 34 | 149 | 4.3 | 2700 nM | 14.5 µM (≈ 6.2 µg/mL) |
| COc1ccccc1Oc1ccc2c(NCCCNCc3ccco3)ccnc2c1 | 87 nM | 9.28 | 1 nM | 317 ×10⁻⁶ cm/s | 75 | 5014 | 66.9 | 6500 nM | 14.5 µM (≈ 5.85 µg/mL) |
| Fc1ccc(Oc2ccc3c(NCCCNCc4ccco4)ccnc3c2)cc1 | 96 nM | 9.28 | 26 nM | 317 ×10⁻⁶ cm/s | 167 | 611 | 3.6 | 16000 nM | 14.5 µM (≈ 5.68 µg/mL) |
| COc1ccc(F)cc1CNCCCNc1ccnc2cc(Oc3ccc(Cl)cc3)ccc12 | 109 nM | 9.28 | 31 nM | 317 ×10⁻⁶ cm/s | 41 | 143 | 3.5 | 4500 nM | 14.5 µM (≈ 6.76 µg/mL) |
| COc1ccc(F)cc1CNCCCNc1ccnc2cc(Oc3ccc(F)cc3)ccc12 | 135 nM | 9.28 | 297 nM | 317 ×10⁻⁶ cm/s | 49 | 22 | 0.5 | 6600 nM | 14.5 µM (≈ 6.52 µg/mL) |
| COc1ccc(F)cc1CNCCCNc1ccnc2cc(Oc3ccccc3)ccc12 | 138 nM | 9.28 | 162 nM | 317 ×10⁻⁶ cm/s | 11 | 9 | 0.9 | 1500 nM | 14.5 µM (≈ 6.26 µg/mL) |
| COc1cccc(Oc2ccc3c(NCCCNCc4ccco4)ccnc3c2)c1 | 153 nM | 9.28 | 9 nM | 317 ×10⁻⁶ cm/s | 102 | 1763 | 17.4 | 15500 nM | 14.5 µM (≈ 5.85 µg/mL) |
| CN(C)c1cccc(Oc2ccc3c(NCCCNCc4ccco4)ccnc3c2)c1 | 155 nM | 9.28 | 27 nM | 317 ×10⁻⁶ cm/s | 103 | 588 | 5.7 | 16000 nM | 14.5 µM (≈ 6.04 µg/mL) |
| COc1cccc(CNCCCNc2ccnc3cc(Oc4ccc(C(C)(C)C)cc4)ccc23)c1O | 249 nM | 9.28 | 54 nM | 317 ×10⁻⁶ cm/s | 6 | 28 | 4.6 | 1500 nM | 14.5 µM (≈ 7.04 µg/mL) |
